Results reported in ChEMBL document CHEMBL5705897, “Characterization of WZ4003 and HTH-01-015 as selective inhibitors of the LKB1-tumour-suppressor-activated NUAK kinases” (Biochem J, 2014).
Activity calls are given as the source filed them. No cut-off for these calls is given here.

Columns and labels:
[1] = target: Serine/threonine-protein kinase BRSK2 (Homo sapiens) (UniProt Q8IWQ3); assay: Inhibition of recombinant human N-terminal His6-tagged BRSK2 (2 to 674 residues) expressed in baculovirus infected Sf21 cells assessed as remaining activity at 1 uM using KKLNRTLSFAEPG as substrate incubated for 30 mins in presence of [gamma-33P]ATP by filter binding method relative to control
Method in brief: (§1)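 Screened at the International Centre for Protein Kinase Profiling against a 140-kinase panel, with inhibitor at 0.1 or 1 μM; activity expressed as percentage of DMSO control reactions, mean of triplicate reactions.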

[2] = target: Ephrin type-B receptor 4 (Homo sapiens) (UniProt P54760); assay: Inhibition of recombinant human N-terminal His6-tagged EPHB4 (561 to 987 residues) expressed in baculovirus infected Sf21 cells assessed as remaining activity at 1 uM using Poly (Glu,Tyr) as substrate incubated for 30 mins in presence of [gamma-33P]ATP by filter binding method relative to control
Method in brief: (§2)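 Run within a 140-kinase specificity panel at the International Centre for Protein Kinase Profiling. Compounds were dissolved in DMSO and tested in vitro at 0.1 or 1 μM. Activity is expressed as percentage of kinase activity in DMSO control reactions, as the mean ± S.D. of triplicate reactions.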

[3] = test system: Ribosomal protein S6 kinase beta-1 (Homo sapiens), P23443 [T412E]; assay: Inhibition of recombinant human His6-tagged S6K1 T412E mutant (1 to 421 residues) expressed in baculovirus infected Sf21 cells assessed as remaining activity at 1 uM using KKRNRTLTV as substrate incubated for 30 mins in presence of [gamma-33P]ATP by filter binding method relative to control; method in brief: as §2
[4] = target: Mitogen-activated protein kinase kinase kinase kinase 2 (Homo sapiens) (UniProt Q12851); assay: Inhibition of recombinant human N-terminal His6-tagged GCK (2 to 812 residues) expressed in baculovirus infected Sf21 cells assessed as remaining activity at 1 uM using MBP as substrate incubated for 30 mins in presence of [gamma-33P]ATP by filter binding method relative to control; method in brief: as §1
[5] = target: cAMP-dependent protein kinase catalytic subunit alpha (Homo sapiens) (UniProt P17612); assay: Inhibition of recombinant human N-terminal GST-tagged PKAalpha (2 to 351 residues) expressed in Escherichia coli assessed as remaining activity at 1 uM using Kemptide as substrate incubated for 30 mins in presence of [gamma-33P]ATP by filter binding method relative to control; method in brief: as §1
[6] = target: Serine/threonine-protein kinase D1 (Homo sapiens) (UniProt Q15139); assay: Inhibition of recombinant human N-terminal His6-tagged PKD1 (2 to 912 residues) expressed in baculovirus infected Sf21 cells assessed as remaining activity at 1 uM using KKLNRTLSVA as substrate incubated for 30 mins in presence of [gamma-33P]ATP by filter binding method relative to control; method in brief: as §1
[7] = target: Mitogen-activated protein kinase kinase kinase 11 (Homo sapiens) (UniProt Q16584); assay: (§3) Inhibition of recombinant human N-terminal GST-tagged MLK3 (96 to 386 residues) expressed in baculovirus infected Sf21 cells assessed as remaining activity at 1 uM using MBP as substrate incubated for 30 mins in presence of [gamma-33P]ATP by filter binding method relative to control; method in brief: as §1
[8] = target: T1, NUAK family SNF1-like kinase 1 (Homo sapiens) (UniProt O60285); assay: Inhibition of NUAK1 in HEK293 cells assessed as reduction in MYPT1 phosphorylation at Ser445 residue incubated for 16 hrs by immunoblot analysis; type: cell-based; details: dose 3-10 µM
T1 sequence (whole entry): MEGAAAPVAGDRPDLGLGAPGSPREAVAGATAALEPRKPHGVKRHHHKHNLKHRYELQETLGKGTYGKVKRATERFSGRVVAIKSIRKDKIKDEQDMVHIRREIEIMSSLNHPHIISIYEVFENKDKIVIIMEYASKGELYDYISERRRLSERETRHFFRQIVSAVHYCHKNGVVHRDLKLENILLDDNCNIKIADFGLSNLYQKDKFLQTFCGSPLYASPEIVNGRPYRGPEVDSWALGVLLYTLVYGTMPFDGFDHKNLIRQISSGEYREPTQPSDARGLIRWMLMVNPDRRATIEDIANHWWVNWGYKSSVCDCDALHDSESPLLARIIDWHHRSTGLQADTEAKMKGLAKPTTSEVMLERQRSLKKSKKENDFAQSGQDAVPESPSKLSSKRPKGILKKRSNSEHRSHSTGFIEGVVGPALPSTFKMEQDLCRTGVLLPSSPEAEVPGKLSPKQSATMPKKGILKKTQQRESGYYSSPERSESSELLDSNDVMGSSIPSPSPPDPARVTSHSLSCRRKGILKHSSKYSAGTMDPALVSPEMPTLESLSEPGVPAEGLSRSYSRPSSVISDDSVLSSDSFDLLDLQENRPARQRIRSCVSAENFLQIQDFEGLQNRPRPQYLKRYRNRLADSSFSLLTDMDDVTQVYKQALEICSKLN
Method in brief: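 HEK-293 cells exposed to inhibitor or DMSO for 16 h; medium replaced by EDTA-PBS dissociation buffer with the same inhibitor concentration to induce detachment (gentle tapping, 70 g, 3 min); cells lysed at once; MYPT1 immunoprecipitated from 0.5 mg lysate, blotted for p-Ser445 and total MYPT1; repeated three times.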

[9] = target: Testis-specific serine/threonine-protein kinase 1 (Homo sapiens) (UniProt Q9BXA7); assay: Inhibition of recombinant human N-terminal GST-tagged TSSK1 (1 to 367 residues) expressed in Escherichia coli assessed as remaining activity at 1 uM using KKKVSRSGLYRSPSMPENLNRPR as substrate incubated for 30 mins in presence of [gamma-33P]ATP by filter binding method relative to control; method in brief: as §1
[10] = target: Serine/threonine-protein kinase TBK1 (Homo sapiens) (UniProt Q9UHD2); assay: as §3, with “TBK1 (1” for “MLK3 (96”, “729” for “386”, “KKKKERLLDDRHDSGLDSMKDEE” for “MBP”; method in brief: as §1
[11] = test system: U2OS; assay: Antiproliferative activity against human U2OS cells assessed as reduction in cell viability at 10 uM after 5 days by CellTiter 96 non-radioactive cell proliferation assay; type: functional, cell-based; details: time 5.0 day
Method in brief: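 Colorimetric CellTiter 96 AQueous proliferation assay in 96-well format; 2000 cells/well seeded for U2OS, 3000 cells/well for MEFs; grown 5 days with or without 10 μM inhibitor; run in triplicate. Inhibitors dissolved in DMSO, final DMSO in medium ≤1%. MEFs cultured in DMEM/10% FBS, glutamine, non-essential amino acids, sodium pyruvate.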

[12] = target: Calcium/calmodulin-dependent protein kinase type 1 (Homo sapiens) (UniProt Q14012); assay: Inhibition of recombinant human N-terminal GST-tagged CAMK1alpha (2 to 369 residues) expressed in Escherichia coli assessed as remaining activity at 1 uM using YLRRRLSDSNF as substrate incubated for 30 mins in presence of [gamma-33P]ATP by filter binding method relative to control; method in brief: as §1

Sequence of Mitogen-activated protein kinase kinase kinase kinase 2 (Homo sapiens) (Q12851 whole entry, the tested form may be a part): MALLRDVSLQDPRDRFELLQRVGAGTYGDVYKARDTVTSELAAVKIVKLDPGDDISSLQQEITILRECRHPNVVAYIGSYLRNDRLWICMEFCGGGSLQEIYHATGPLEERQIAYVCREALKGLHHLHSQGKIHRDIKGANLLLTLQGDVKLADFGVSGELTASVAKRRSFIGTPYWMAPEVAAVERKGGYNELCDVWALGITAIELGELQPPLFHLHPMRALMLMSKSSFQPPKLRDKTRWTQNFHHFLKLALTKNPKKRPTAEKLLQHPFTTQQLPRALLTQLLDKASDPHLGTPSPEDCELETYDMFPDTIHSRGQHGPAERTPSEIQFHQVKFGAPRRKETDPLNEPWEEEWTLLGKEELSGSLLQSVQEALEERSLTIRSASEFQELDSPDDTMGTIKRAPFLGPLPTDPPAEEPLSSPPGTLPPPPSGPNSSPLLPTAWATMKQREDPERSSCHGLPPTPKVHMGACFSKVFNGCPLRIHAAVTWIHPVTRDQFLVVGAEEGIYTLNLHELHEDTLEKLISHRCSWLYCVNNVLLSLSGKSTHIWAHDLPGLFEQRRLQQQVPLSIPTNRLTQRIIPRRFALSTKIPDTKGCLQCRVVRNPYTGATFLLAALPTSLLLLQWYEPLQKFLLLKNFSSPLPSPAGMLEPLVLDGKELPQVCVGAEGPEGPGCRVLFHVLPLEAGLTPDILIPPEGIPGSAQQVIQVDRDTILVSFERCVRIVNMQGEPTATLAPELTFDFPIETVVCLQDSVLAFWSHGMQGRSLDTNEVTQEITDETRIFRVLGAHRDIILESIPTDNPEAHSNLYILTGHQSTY
Sequence of Testis-specific serine/threonine-protein kinase 1 (Homo sapiens) (Q9BXA7 whole entry, the tested form may be a part): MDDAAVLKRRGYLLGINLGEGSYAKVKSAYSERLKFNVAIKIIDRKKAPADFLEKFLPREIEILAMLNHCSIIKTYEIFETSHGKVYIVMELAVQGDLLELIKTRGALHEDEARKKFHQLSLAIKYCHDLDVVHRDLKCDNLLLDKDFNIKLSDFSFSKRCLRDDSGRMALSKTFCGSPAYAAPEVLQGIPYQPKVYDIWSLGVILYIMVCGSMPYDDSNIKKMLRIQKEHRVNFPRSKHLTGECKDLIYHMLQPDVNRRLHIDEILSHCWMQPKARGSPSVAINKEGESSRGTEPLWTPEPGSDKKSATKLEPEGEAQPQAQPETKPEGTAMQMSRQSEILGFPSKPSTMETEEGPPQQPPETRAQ
Sequence of Serine/threonine-protein kinase BRSK2 (Homo sapiens) (Q8IWQ3 whole entry, the tested form may be a part): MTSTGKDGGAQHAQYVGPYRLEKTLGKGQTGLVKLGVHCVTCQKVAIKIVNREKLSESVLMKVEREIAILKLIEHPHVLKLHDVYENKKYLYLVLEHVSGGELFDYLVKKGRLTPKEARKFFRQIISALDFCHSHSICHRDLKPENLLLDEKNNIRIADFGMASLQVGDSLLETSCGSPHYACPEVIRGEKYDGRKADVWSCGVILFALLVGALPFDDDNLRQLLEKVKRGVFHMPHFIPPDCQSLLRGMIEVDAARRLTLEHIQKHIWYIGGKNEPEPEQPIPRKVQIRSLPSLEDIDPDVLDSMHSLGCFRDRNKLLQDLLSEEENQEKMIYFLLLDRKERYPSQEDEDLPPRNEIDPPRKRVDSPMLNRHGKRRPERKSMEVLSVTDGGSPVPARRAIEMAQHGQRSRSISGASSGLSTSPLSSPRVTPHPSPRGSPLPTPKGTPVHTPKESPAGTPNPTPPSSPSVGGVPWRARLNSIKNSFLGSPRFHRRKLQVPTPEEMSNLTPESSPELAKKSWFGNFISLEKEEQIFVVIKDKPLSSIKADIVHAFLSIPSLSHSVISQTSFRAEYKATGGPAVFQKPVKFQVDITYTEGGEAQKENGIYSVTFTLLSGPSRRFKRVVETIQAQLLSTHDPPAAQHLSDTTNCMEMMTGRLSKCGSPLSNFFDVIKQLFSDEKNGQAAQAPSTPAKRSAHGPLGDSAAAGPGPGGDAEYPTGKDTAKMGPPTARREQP
Sequence of Serine/threonine-protein kinase D1 (Homo sapiens) (Q15139 whole entry, the tested form may be a part): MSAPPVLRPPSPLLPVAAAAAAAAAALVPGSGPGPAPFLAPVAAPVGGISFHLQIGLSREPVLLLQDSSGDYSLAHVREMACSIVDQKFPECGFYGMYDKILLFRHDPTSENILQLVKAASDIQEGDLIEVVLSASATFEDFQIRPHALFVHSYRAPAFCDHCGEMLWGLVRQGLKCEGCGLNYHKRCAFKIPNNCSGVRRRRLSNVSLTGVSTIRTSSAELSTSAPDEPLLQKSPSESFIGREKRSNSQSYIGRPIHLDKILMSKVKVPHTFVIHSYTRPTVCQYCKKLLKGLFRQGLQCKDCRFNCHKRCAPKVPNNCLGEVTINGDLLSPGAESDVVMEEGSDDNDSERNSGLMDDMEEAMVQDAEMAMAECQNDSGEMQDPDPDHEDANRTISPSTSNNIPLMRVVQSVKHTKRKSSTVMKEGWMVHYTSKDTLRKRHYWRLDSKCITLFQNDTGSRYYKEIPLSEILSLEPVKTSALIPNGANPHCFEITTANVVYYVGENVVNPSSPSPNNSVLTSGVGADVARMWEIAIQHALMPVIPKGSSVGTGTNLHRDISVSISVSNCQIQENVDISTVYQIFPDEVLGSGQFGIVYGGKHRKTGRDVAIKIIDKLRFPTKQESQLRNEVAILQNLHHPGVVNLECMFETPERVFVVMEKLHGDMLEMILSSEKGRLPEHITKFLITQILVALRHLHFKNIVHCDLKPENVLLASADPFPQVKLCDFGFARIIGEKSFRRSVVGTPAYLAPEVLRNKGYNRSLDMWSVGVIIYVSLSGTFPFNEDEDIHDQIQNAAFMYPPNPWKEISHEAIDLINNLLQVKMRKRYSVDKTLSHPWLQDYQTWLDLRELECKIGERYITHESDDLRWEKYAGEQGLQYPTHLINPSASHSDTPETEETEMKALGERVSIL
Sequence of Serine/threonine-protein kinase TBK1 (Homo sapiens) (Q9UHD2 whole entry): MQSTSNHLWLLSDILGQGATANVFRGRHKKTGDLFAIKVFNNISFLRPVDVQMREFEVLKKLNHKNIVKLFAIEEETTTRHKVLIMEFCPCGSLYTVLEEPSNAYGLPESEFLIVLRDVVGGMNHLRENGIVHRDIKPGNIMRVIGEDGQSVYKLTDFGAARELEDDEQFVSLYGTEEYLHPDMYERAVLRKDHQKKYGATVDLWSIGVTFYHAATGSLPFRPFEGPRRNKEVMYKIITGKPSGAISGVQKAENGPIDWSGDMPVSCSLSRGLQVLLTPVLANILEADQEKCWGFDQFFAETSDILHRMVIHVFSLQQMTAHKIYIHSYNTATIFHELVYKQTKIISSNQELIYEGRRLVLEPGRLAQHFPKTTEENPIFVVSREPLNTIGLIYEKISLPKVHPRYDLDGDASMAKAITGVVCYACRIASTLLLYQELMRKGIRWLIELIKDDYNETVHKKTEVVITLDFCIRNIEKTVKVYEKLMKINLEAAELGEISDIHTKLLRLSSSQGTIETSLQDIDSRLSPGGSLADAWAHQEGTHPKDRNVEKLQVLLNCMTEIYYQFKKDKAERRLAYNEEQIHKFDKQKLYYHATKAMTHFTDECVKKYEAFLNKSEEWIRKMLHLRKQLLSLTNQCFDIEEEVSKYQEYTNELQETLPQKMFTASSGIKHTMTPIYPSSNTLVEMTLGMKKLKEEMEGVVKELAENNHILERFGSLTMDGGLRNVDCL
Sequence of Ribosomal protein S6 kinase beta-1 (Homo sapiens), P23443 [T412E] (P23443 whole entry T412E, looked up, the tested form may be a part): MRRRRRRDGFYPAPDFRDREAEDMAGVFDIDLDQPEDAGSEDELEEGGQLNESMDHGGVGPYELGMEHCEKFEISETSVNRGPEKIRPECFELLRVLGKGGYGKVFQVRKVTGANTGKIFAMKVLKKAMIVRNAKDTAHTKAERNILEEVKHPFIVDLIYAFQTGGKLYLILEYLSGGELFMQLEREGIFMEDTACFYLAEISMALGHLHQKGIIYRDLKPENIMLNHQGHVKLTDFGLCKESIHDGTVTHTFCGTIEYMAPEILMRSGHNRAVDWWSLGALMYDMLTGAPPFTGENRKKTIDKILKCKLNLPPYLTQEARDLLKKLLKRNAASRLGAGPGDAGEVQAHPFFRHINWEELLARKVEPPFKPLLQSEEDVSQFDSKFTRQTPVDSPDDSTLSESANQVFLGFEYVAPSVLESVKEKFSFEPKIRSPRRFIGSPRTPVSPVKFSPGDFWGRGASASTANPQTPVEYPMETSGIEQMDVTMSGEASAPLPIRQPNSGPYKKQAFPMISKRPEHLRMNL
Sequence of Mitogen-activated protein kinase kinase kinase 11 (Homo sapiens) (Q16584 whole entry, looked up, the tested form may be a part): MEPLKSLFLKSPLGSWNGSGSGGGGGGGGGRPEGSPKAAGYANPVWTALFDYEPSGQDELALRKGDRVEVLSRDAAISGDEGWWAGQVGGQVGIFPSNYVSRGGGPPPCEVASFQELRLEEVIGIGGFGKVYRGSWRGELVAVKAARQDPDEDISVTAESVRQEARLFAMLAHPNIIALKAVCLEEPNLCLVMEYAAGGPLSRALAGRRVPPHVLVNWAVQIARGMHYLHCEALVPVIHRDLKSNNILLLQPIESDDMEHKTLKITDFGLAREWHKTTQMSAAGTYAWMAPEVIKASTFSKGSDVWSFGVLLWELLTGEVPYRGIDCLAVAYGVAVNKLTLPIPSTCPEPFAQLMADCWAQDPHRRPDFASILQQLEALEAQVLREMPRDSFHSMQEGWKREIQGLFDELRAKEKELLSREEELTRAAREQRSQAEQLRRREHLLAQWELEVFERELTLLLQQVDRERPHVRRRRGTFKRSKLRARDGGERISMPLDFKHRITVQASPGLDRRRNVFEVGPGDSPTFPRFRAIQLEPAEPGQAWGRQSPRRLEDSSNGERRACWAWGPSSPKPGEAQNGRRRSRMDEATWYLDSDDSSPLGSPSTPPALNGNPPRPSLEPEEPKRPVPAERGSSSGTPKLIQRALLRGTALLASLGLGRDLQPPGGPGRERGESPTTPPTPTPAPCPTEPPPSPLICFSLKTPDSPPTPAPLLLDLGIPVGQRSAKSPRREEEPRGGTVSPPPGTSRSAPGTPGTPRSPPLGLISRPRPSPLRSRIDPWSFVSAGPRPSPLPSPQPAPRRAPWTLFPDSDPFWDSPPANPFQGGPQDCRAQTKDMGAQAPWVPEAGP

Question: `CCC(=O)Nc1cccc(Oc2nc(Nc3ccc(N4CCN(C)CC4)cc3OC)ncc2Cl)c1` was tested. Which Activity [1] did it give?
Answer: Its Activity is 75%.

Question: And the Activity [2]?
Answer: The Activity was 83%.

Question: What about the Activity [3] of the same compound?
Answer: Its Activity is 83%.

Question: What about the Activity [4] of the same compound?
Answer: The Activity was 96%.

Question: And the Activity [5]?
Answer: Its Activity is 84%.

Question: What about the Activity [6] of the same compound?
Answer: Its Activity is 57%.

Question: What about the Activity [7] of the same compound?
Answer: The Activity was 73%.

Question: What about the inhibition [8] of the same compound?
Answer: The inhibition was “Dose-Dependent Effect”.

Question: What about the Activity [9] of the same compound?
Answer: The Activity was 58%.

Question: What about the Activity [10] of the same compound?
Answer: The Activity was 84%.

Question: What about the inhibition [11] of the same compound?
Answer: The inhibition was “Active”.

Question: What about the Activity [12] of the same compound?
Answer: Its Activity is 81%.
